Measured values gathered from unrelated publications.
Mode: inhibitor
MET: Hepatocyte growth factor receptor (MET, Homo sapiens, UniProt P08581)
MET M1250T: Hepatocyte growth factor receptor (MET, Homo sapiens, UniProt P08581, M1250T)

Structure (SMILES) | target | assay | conditions | inhibition [%]
CCCS(=O)(=O)Nc1ccc(F)c(C(=O)c2c[nH]c3ncc(-c4ccc(Cl)cc4)cc23)c1F | MET | enzyme activity | 1 µM | < 20
CS(=O)(=O)Nc1cccc(-c2csc(NC(=O)CSc3nc4nccnc4c(=O)n3CCc3ccccc3)n2)c1 | MET | enzyme activity | 10 µM | 1
CNC(=O)c1cc2c(Oc3ccc(NC(=O)C4(C(=O)Nc5ccc(F)cc5)CC4)cc3)ccnc2cc1OC | Hepatocyte growth factor receptor (MET, Homo sapiens, UniProt P08581, Y1230C) | enzyme activity, radiometric | 1 µM | 100
CN(C)C1CCN(CC#Cc2nn(C3CCCC3)c3nc(NCc4ccccc4)ncc23)C1 (stereo not drawn) | MET | enzyme activity, FRET | 0.1 µM | 6
COc1cc2ncnc(Nc3ccc(Oc4ccccc4)cc3C)c2cc1OC | MET M1250T | enzyme activity | 1 µM | -1
CN1CC(Oc2cnc(C#N)cc2-c2ccn3nc(NC(=O)C4CC4)cc3c2)C1 | MET | enzyme activity | 1 µM | -19
CNC(=O)c1cc(Oc2ccc(NC(=O)Nc3ccc(Cl)c(C(F)(F)F)c3)cc2)ccn1 | MET | enzyme activity | 10 µM | -13
CC/C(=N\NC(=O)NCc1cccc(O)c1)c1ccc(O)c(C)c1O | MET M1250T | enzyme activity | 0.1 µM | -0.2
CNc1cccc2cc(C(=O)Nc3ccc(C(=O)O)cc3)c(=O)[nH]c12 | MET | enzyme activity | 10 µM | 1.4
COc1cc2ncnc(Nc3ccc(Oc4ccccc4)c(C)c3C)c2cc1OC | MET M1250T | enzyme activity | 1 µM | -2
C=CC(=O)Nc1cc(Nc2nccc(Nc3cc(Cl)c(F)cc3C(C)(C)O)n2)c(OC)cc1N1CC[C@@H](N(C)C)C1 | MET | enzyme activity | 1 µM | 30
CSc1nc(C)c(-c2ccnc(Nc3ccc(N4CCOCC4)cc3)c2)[nH]1 | MET | cell-free assay | 10 µM | 28.2
